Tested on: HEK-293T
Experiment: Multiplex assay against HEK293T
Format: toxicity, cell-based
Conditions: human
In short: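 Cells were classed with CellPathfinder machine-learning gating, first as Hoechst high-intensity objects or normal cells, then (normal cells) as healthy, pyknosed or fragmented nuclei, and finally (pyknosed cells) as mitotic or apoptotic. Staining of live cells at seeding used Hoechst33342, BioTracker Green Microtubule Cytoskeleton Dye, MitoTracker Red and Annexin V Alexa Fluor 680, with imaging on a CQ1 microscope at 37°C and 5% CO2 after compound addition. Tubulin, mitochondrial-mass and membrane-permeability phenotypes are per cents of healthy-nucleus cells.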

[1] = 12 h, 1 µM, compound concentration 1 uM, replicate 1
[2] = 12 h, 1 µM, compound concentration 1 uM, replicate 2
[3] = 12 h, 10 µM, compound concentration 10 uM, replicate 1
[4] = 12 h, 10 µM, compound concentration 10 uM, replicate 2
[5] = 24 h, 1 µM, compound concentration 1 uM, replicate 1
[6] = 24 h, 1 µM, compound concentration 1 uM, replicate 2
[7] = 24 h, 10 µM, compound concentration 10 uM, replicate 1
[8] = 24 h, 10 µM, compound concentration 10 uM, replicate 2
[9] = 48 h, 1 µM, compound concentration 1 uM, replicate 1
[10] = 48 h, 1 µM, compound concentration 1 uM, replicate 2
[11] = 48 h, 10 µM, compound concentration 10 uM, replicate 1
[12] = 48 h, 10 µM, compound concentration 10 uM, replicate 2

Compound: COc1ccc2[nH]c(I)c(CCNC(C)=O)c2c1 [IODOMELATONIN]
- Population Apoptotic (%) [1]: 42%
- Population Fragmented Nuclei (%) [1]: 4%
- Population Healthy Nuclei (%) [1]: 80%
- Population Hoechst High Intensity Objects (%) [1]: 5%
- Population Membrane Permeable-Phenotype (%) [1]: 1%
- Population Mitochondria Different-Phenotype (%) [1]: 43%
- Population Mitotic Cells (%) [1]: 57%
- Population Normal (%) [1]: 94%
- Population Pyknosed Nuclei (%) [1]: 14%
- Population Tubulin-Different-Phenotype (%) [1]: 35%
- Total Cell Count [1]: 388
- Population Apoptotic (%) [2]: 59%
- Population Fragmented Nuclei (%) [2]: 5%
- Population Healthy Nuclei (%) [2]: 84%
- Population Hoechst High Intensity Objects (%) [2]: 7%
- Population Membrane Permeable-Phenotype (%) [2]: 0%
- Population Mitochondria Different-Phenotype (%) [2]: 64%
- Population Mitotic Cells (%) [2]: 40%
- Population Normal (%) [2]: 92%
- Population Pyknosed Nuclei (%) [2]: 10%
- Population Tubulin-Different-Phenotype (%) [2]: 32%
- Total Cell Count [2]: 400
- Population Apoptotic (%) [3]: 38%
- Population Fragmented Nuclei (%) [3]: 11%
- Population Healthy Nuclei (%) [3]: 77%
- Population Hoechst High Intensity Objects (%) [3]: 8%
- Population Membrane Permeable-Phenotype (%) [3]: 0%
- Population Mitochondria Different-Phenotype (%) [3]: 52%
- Population Mitotic Cells (%) [3]: 61%
- Population Normal (%) [3]: 91%
- Population Pyknosed Nuclei (%) [3]: 10%
- Population Tubulin-Different-Phenotype (%) [3]: 29%
- Total Cell Count [3]: 445
- Population Apoptotic (%) [4]: 46%
- Population Fragmented Nuclei (%) [4]: 8%
- Population Hoechst High Intensity Objects (%) [4]: 12%
- Population Mitochondria Different-Phenotype (%) [4]: 62%
- Population Mitotic Cells (%) [4]: 53%
- Population Normal (%) [4]: 87%
- Population Pyknosed Nuclei (%) [4]: 14%
- Population Tubulin-Different-Phenotype (%) [4]: 25%
- Total Cell Count [4]: 316
- Population Apoptotic (%) [5]: 38%
- Population Fragmented Nuclei (%) [5]: 8%
- Population Healthy Nuclei (%) [5]: 80%
- Population Hoechst High Intensity Objects (%) [5]: 3%
- Population Membrane Permeable-Phenotype (%) [5]: 1%
- Population Mitochondria Different-Phenotype (%) [5]: 24%
- Population Mitotic Cells (%) [5]: 61%
- Population Normal (%) [5]: 96%
- Population Pyknosed Nuclei (%) [5]: 11%
- Population Tubulin-Different-Phenotype (%) [5]: 23%
- Total Cell Count [5]: 511
- Population Apoptotic (%) [6]: 44%
- Population Fragmented Nuclei (%) [6]: 9%
- Population Healthy Nuclei (%) [6]: 78%
- Population Hoechst High Intensity Objects (%) [6]: 8%
- Population Membrane Permeable-Phenotype (%) [6]: 0%
- Population Mitochondria Different-Phenotype (%) [6]: 37%
- Population Mitotic Cells (%) [6]: 55%
- Population Normal (%) [6]: 91%
- Population Tubulin-Different-Phenotype (%) [6]: 14%
- Total Cell Count [6]: 497
- Population Apoptotic (%) [7]: 32%
- Population Fragmented Nuclei (%) [7]: 11%
- Population Healthy Nuclei (%) [7]: 77%
- Population Hoechst High Intensity Objects (%) [7]: 5%
- Population Membrane Permeable-Phenotype (%) [7]: 1%
- Population Mitochondria Different-Phenotype (%) [7]: 31%
- Population Mitotic Cells (%) [7]: 67%
- Population Normal (%) [7]: 94%
- Population Pyknosed Nuclei (%) [7]: 10%
- Population Tubulin-Different-Phenotype (%) [7]: 25%
- Total Cell Count [7]: 568
- Population Apoptotic (%) [8]: 40%
- Population Fragmented Nuclei (%) [8]: 5%
- Population Healthy Nuclei (%) [8]: 81%
- Population Hoechst High Intensity Objects (%) [8]: 9%
- Population Membrane Permeable-Phenotype (%) [8]: 0%
- Population Mitochondria Different-Phenotype (%) [8]: 48%
- Population Mitotic Cells (%) [8]: 59%
- Population Normal (%) [8]: 90%
- Population Pyknosed Nuclei (%) [8]: 12%
- Population Tubulin-Different-Phenotype (%) [8]: 21%
- Total Cell Count [8]: 360
- Population Apoptotic (%) [9]: 26%
- Population Fragmented Nuclei (%) [9]: 12%
- Population Healthy Nuclei (%) [9]: 79%
- Population Hoechst High Intensity Objects (%) [9]: 4%
- Population Membrane Permeable-Phenotype (%) [9]: 1%
- Population Mitochondria Different-Phenotype (%) [9]: 19%
- Population Mitotic Cells (%) [9]: 73%
- Population Normal (%) [9]: 95%
- Population Pyknosed Nuclei (%) [9]: 7%
- Population Tubulin-Different-Phenotype (%) [9]: 16%
- Total Cell Count [9]: 770
- Population Apoptotic (%) [10]: 31%
- Population Hoechst High Intensity Objects (%) [10]: 5%
- Population Mitochondria Different-Phenotype (%) [10]: 22%
- Population Mitotic Cells (%) [10]: 68%
- Population Normal (%) [10]: 94%
- Population Pyknosed Nuclei (%) [10]: 8%
- Population Tubulin-Different-Phenotype (%) [10]: 14%
- Total Cell Count [10]: 622
- Population Apoptotic (%) [11]: 23%
- Population Fragmented Nuclei (%) [11]: 16%
- Population Healthy Nuclei (%) [11]: 77%
- Population Hoechst High Intensity Objects (%) [11]: 1%
- Population Membrane Permeable-Phenotype (%) [11]: 1%
- Population Mitochondria Different-Phenotype (%) [11]: 16%
- Population Mitotic Cells (%) [11]: 76%
- Population Normal (%) [11]: 98%
- Population Pyknosed Nuclei (%) [11]: 5%
- Population Tubulin-Different-Phenotype (%) [11]: 11%
- Total Cell Count [11]: 860
- Population Apoptotic (%) [12]: 25%
- Population Fragmented Nuclei (%) [12]: 15%
- Population Healthy Nuclei (%) [12]: 75%
- Population Hoechst High Intensity Objects (%) [12]: 2%
- Population Membrane Permeable-Phenotype (%) [12]: 0%
- Population Mitochondria Different-Phenotype (%) [12]: 24%
- Population Mitotic Cells (%) [12]: 74%
- Population Normal (%) [12]: 97%
- Population Pyknosed Nuclei (%) [12]: 9%
- Population Tubulin-Different-Phenotype (%) [12]: 16%
- Total Cell Count [12]: 613
